Results on 8 molecules are retold here after article PMC7974029 (The Journal of Biological Chemistry, 2021).

One test deals with BuSGBP-B. To be noted: BuSGBP-B full length; cited from earlier work.
The subject of the next test is CBML-middle of BuSGBP-B. As to the kind of experiment: Affinity gel electrophoresis, BuSGBP-B CBML-middle domain. Format: binding, Bacteroides uniformis. Particulars: 0.1% (w/v) polysaccharide in native gel. The method in brief:
(§1)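 Native PAGE with 10% (w/v) acrylamide cast with 0.1% (w/v) polysaccharide, or water for the control gel. 6.0 μg recombinant SGBP domain (His₆-tagged, E. coli BL21(DE3), Ni-IMAC, tag removed, size-exclusion purified) and 5.0 μg BSA reference were loaded. Gels were run nondenaturing at 80 V, 3 h, room temperature, and stained with Coomassie Brilliant Blue.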

A further test concerns BuSGBP-A. Particulars: cited from earlier work.
For test [1], the target named is T1, BfSGBP-B (Bacteroides fluxus, UniProt F3PPH3).
T1 sequence (F3PPH3 21-290): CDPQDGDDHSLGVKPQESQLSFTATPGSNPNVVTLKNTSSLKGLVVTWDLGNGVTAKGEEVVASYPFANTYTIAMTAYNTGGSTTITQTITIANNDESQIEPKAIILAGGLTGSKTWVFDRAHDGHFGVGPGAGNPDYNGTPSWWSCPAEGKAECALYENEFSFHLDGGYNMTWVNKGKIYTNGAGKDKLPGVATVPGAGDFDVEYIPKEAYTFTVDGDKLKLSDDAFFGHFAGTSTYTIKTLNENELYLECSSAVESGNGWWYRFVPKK
To be noted: BfSGBP-B full length; cited from earlier work.

Another test deals with CBML-distal of BuSGBP-B. As to the kind of experiment: Affinity gel electrophoresis, BuSGBP-B CBML-distal domain. The format is binding, Bacteroides uniformis. Particulars: 0.1% (w/v) polysaccharide in native gel. The gist of the method:
as §1

Test [2] deals with T1, BfSGBP-B. As to the kind of experiment: ITC of laminarioligosaccharides and MLG oligosaccharides with BfSGBP-B. The format is binding. The method in brief:
(§2)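 Recombinant SGBP from E. coli BL21(DE3) (IMAC, tag cleavage, SEC) at 100 μM in the cell was titrated with 1 mM laminari- or mixed-linkage gluco-oligosaccharide, all in 20 mM HEPES pH 7.0, at 25 °C. One 0.2 μl injection, then 18 × 2 μl at 150 s intervals, stirring 750 rpm. Isotherms were fitted with stoichiometry n fixed at 1.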

A further test concerns the target T2, BtSGBP-A (Bacteroides thetaiotaomicron, UniProt A0A173VPY3).
T2 sequence (A0A173VPY3 23-515): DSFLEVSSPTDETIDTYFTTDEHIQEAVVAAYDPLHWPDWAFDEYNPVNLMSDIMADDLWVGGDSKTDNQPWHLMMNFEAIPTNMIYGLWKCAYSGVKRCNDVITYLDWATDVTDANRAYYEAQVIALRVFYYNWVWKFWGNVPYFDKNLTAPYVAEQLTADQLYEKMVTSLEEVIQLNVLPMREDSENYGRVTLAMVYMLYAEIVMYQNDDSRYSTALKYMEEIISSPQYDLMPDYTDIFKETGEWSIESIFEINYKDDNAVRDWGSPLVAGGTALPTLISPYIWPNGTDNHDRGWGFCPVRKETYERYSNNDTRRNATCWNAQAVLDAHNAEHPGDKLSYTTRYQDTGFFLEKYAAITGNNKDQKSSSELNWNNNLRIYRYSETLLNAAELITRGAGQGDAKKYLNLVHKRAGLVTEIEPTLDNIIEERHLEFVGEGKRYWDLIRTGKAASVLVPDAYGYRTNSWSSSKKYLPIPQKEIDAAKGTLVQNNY
As to the kind of experiment: ITC of laminarioligosaccharides with BtSGBP-A. Format: binding. Particulars: for KD: BtSGBP-A, ITC, value as given in running text. The method in brief:
as §2

Test [3] relates to CBML-middle domain of BtSGBP. As to the kind of experiment: Affinity gel electrophoresis, BtSGBP-B CBML-middle domain. The format is binding, Bacteroides thetaiotaomicron. Particulars: 0.1% (w/v) polysaccharide in native gel. The method in brief:
as §1

As to β(1,3)-glucan, the polysaccharide binding entry in the test with BuSGBP-B was “bind”; in the test on BuSGBP-A it was “does not display binding”; at BfSGBP-B [1], “bind”. For the same molecule, the “binding by affinity gel electrophoresis (AGE)” value in the test with CBML-middle of BuSGBP-B and in the test with CBML-distal of BuSGBP-B was “bind” in each case. As for `OC[C@H]1O[C@@H](O[C@H]2[C@H](O)[C@@H](O)[C@H](O[C@H]3[C@H](O)[C@@H](O)[C@H](O[C@H]4[C@H](O)[C@@H](CO)OC(O)[C@@H]4O)O[C@@H]3CO)O[C@@H]2CO)[C@H](O)[C@@H](O)[C@@H]1O` (stereo partly drawn) [G4G4G3G], the “binding to BfSGBP-B by ITC (in words)” value on BfSGBP-B [2] is “binding”. On to `OC[C@H]1O[C@@H](O[C@@H]2[C@@H](O)[C@H](O[C@@H]3[C@@H](O)[C@H](O[C@@H]4[C@@H](O)[C@H](O[C@H]5[C@H](O)[C@@H](CO)OC(O)[C@@H]5O)O[C@H](CO)[C@H]4O)O[C@H](CO)[C@H]3O)O[C@H](CO)[C@H]2O)[C@H](O)[C@@H](O)[C@@H]1O` (stereo partly drawn) [Laminaripentaose], for which binding at BtSGBP-A was characterised by a dissociation constant (Kd) of 210 µM.

As to “mixed-linkage β(1,3)/β(1,4)-glucan [MLG]”, the polysaccharide binding entry in the test on BuSGBP-B and on BfSGBP-B [1] was “bind” throughout. The “binding by affinity gel electrophoresis (AGE)” value in the test with CBML-middle of BuSGBP-B is “exclusively responsible for the binding”; in test [3] it was “cannot bind”. Regarding `OC[C@H]1O[C@@H](O[C@@H]2[C@@H](O)[C@H](O[C@H]3[C@H](O)[C@@H](CO)OC(O)[C@@H]3O)O[C@H](CO)[C@H]2O)[C@H](O)[C@@H](O)[C@@H]1O` (stereo partly drawn) [Laminaritriose], the KD result on BtSGBP-A is listed as “too weak to be quantified”. `OC[C@H]1O[C@@H](O[C@@H]2[C@@H](O)[C@H](O[C@@H]3[C@@H](O)[C@H](O[C@H]4[C@H](O)[C@@H](CO)OC(O)[C@@H]4O)O[C@H](CO)[C@H]3O)O[C@H](CO)[C@H]2O)[C@H](O)[C@@H](O)[C@@H]1O` (stereo partly drawn) [Laminaritetraose]: at BtSGBP-A, the KD result was “too weak to be quantified”. In turn, `OC[C@H]1O[C@@H](O[C@@H]2[C@@H](O)[C@H](O[C@@H]3[C@@H](O)[C@H](O[C@@H]4[C@@H](O)[C@H](O[C@@H]5[C@@H](O)[C@H](O[C@H]6[C@H](O)[C@@H](CO)OC(O)[C@@H]6O)O[C@H](CO)[C@H]5O)O[C@H](CO)[C@H]4O)O[C@H](CO)[C@H]3O)O[C@H](CO)[C@H]2O)[C@H](O)[C@@H](O)[C@@H]1O` (stereo partly drawn) [Laminarihexaose] showed a Kd on BtSGBP-A of 26 µM. For the molecule `OC[C@H]1O[C@@H](O[C@H]2[C@H](O)[C@@H](O)[C@H](O[C@H]3[C@H](O)[C@@H](CO)OC(O)[C@@H]3O)O[C@@H]2CO)[C@H](O)[C@@H](O)[C@@H]1O` (stereo partly drawn) [G4G3G], at BfSGBP-B [2], the “binding to BfSGBP-B by ITC (in words)” value was “binding”.

For orientation: Kd means a measure of binding affinity in units of concentration. The low end stands for higher affinity, the high end for lower affinity.
